The source made the active and inactive calls. The rule behind the calls is not given here.
Columns and labels:
Candida albicans [1] = test: Induction of membrane permeabilization in Candida albicans assessed as calcein release at 0.8 uM after 90 min; type: functional
How it was run: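 Early-stationary yeast washed in 10 mM NaPB, loaded at 10⁷/ml with 5 μM (final) calcein-AM for 2 h at room temperature, then washed four times; 10⁶ cells given 0.8 μM hBD-3 or 32 μM Hst 5. Fluorescence (ex 485/em 530 nm) read every 5 min for 90 min. Percent release = (I_r − I_bkg)/(I_int − I_bkg) × 100, where I_int comes from boiling 10 min. Mean ± SD of three experiments.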

Candida albicans [2] = test: Induction of ATP efflux in Candida albicans CAF4-2 at 1 uM; type: functional, organism-based
How it was run: (§1)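 10⁴ C. albicans cells given 31 μM Hst 5 or 1 μM hBD-3, with or without 2 h pretreatment in 1 mM NaN₃. Extracellular ATP read by luminometry at 0, 5, 15, 30, 45 and 60 min. Values come from per-experiment ATP standard curves, as pmol ATP per 10⁴ cells.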

Candida albicans [3] = test: Induction of ATP efflux in Candida albicans CAF4-2 at 1 uM in presence of 1 mM sodium azide; type: functional, organism-based; how it was run: as §1

CC[C@H](C)C(NC(=O)CN)C(=O)N[C@H](C(=O)N[C@@H](CC(N)=O)C(=O)N[C@H](C(=O)N[C@@H](CC(C)C)C(=O)N[C@@H](CCC(N)=O)C(=O)N[C@@H](CCCCN)C(=O)N[C@@H](Cc1ccc(O)cc1)C(=O)N[C@@H](Cc1ccc(O)cc1)C(=O)N[C@@H](CS)C(=O)N[C@@H](CCCNC(=N)N)C(=O)N[C@H](C(=O)N[C@@H](CCCNC(=N)N)C(=O)NCC(=O)NCC(=O)N[C@@H](CCCNC(=N)N)C(=O)N[C@@H](CS)C(=O)N[C@@H](C)C(=O)N[C@H](C(=O)N[C@@H](CC(C)C)C(=O)N[C@@H](CO)C(=O)N[C@@H](CS)C(=O)N[C@@H](CC(C)C)C(=O)N1CCC[C@H]1C(=O)N[C@@H](CCCCN)C(=O)N[C@@H](CCC(=O)O)C(=O)N[C@@H](CCC(=O)O)C(=O)N[C@@H](CCC(N)=O)C(=O)N[C@H](C(=O)NCC(=O)N[C@@H](CCCCN)C(=O)N[C@@H](CS)C(=O)N[C@@H](CO)C(=O)N[C@H](C(=O)N[C@@H](CCCNC(=N)N)C(=O)NCC(=O)N[C@@H](CCCNC(=N)N)C(=O)N[C@@H](CCCCN)C(=O)N[C@@H](CS)C(=O)N[C@@H](CS)C(=O)N[C@@H](CCCNC(=N)N)C(=O)N[C@@H](CCCNC(=N)N)C(=O)N[C@@H](CCCCN)C(=O)N[C@@H](CCCCN)C(=O)O)[C@@H](C)O)[C@@H](C)CC)C(C)C)C(C)C)[C@@H](C)O)[C@@H](C)CC (stereo partly drawn)
Activity (Candida albicans [1]): 24.2% | Activity (Candida albicans [2]): Active | Activity (Candida albicans [3]): inactive

Source: ChEMBL document CHEMBL1142155, “Human beta-defensins kill Candida albicans in an energy-dependent and salt-sensitive manner without causing membrane disruption” (2007)
